Experimental data pooled from the literature.
Protocols differ between the studies behind these lines.
Target: Serine/threonine-protein kinase TBK1 (TBK1, Homo sapiens, UniProt Q9UHD2)
Residues used in one study (Q9UHD2 1-729): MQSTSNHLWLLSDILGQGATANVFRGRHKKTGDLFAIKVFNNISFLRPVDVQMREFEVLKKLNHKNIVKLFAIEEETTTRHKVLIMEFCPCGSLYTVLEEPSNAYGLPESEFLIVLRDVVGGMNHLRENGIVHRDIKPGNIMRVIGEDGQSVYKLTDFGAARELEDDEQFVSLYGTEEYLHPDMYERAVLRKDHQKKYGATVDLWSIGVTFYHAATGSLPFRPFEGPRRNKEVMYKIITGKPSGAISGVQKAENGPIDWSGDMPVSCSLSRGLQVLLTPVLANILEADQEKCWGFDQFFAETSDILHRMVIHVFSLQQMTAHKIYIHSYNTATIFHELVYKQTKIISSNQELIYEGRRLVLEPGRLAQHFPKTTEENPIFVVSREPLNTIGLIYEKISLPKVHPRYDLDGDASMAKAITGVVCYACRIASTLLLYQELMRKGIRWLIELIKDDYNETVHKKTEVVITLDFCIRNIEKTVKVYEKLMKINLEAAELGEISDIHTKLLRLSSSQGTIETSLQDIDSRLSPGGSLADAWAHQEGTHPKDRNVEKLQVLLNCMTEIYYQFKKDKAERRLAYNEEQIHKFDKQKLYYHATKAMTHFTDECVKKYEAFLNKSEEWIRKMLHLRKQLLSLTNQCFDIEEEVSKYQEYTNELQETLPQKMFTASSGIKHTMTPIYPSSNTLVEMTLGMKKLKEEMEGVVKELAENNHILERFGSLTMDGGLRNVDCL

For `O=C(NCC1CCOCC1)c1n[nH]cc1NC(=O)c1c(F)cccc1F`, the remaining binding was 96% (binding, competition with immobilised ligand; 1 µM).
With `FC(F)(F)Oc1cccc(-c2cnc3ccc(-c4ccncc4)nn23)c1` the remaining binding was 54% (binding, competition with immobilised ligand; 5 µM).
For `COc1ccc2c(c1)O[C@H](c1ccc(OC)c(OC)c1)C[C@@H]2NC(=O)C1(c2ccc3c(c2)OC(F)(F)O3)CC1`, the remaining binding was 99% (cell-free assay, competition with immobilised ligand; 1 µM).
`CNC(=O)[C@@H]1CC[C@@H](n2c(-c3ccc4cnccc4c3)nc3ccc(C(=O)NCc4cccc(C(N)=O)c4)cc32)C1` gave a remaining binding of 95% (binding, competition with immobilised ligand; 1 µM).
The remaining binding of `CN(CCCC(F)(F)F)c1nccc(-c2cnn3ncccc23)n1` is reported as 91% (binding; 1 µM).
The remaining binding of `CC(C)(O)c1cncc(-c2nc3ccc(F)cc3n2C2CC2)c1` is reported as 72% (cell-free assay, competition with immobilised ligand; 1 µM).
`N[C@H]1CCN(c2nccc(-c3cnn4ncccc34)n2)C1` has a remaining binding of 100% (binding; 1 µM).
`O=C(Nc1ccc(Oc2ccc(F)cc2)cc1)N1CCc2ncccc2[C@H]1c1ccc(F)cc1` has a remaining binding of 81% (cell-free assay, competition with immobilised ligand; 1 µM).
The remaining binding of `O=C(c1ccc(Nc2ncc(Cl)c(-c3cc4ccccc4s3)n2)cc1)N1CCC(N2CCCC2)CC1` is reported as 11% (binding, competition with immobilised ligand; 1 µM).
`C[C@@H]1CCN(c2nccc(-c3cnn4ncccc34)n2)C1` gave a remaining binding of 63% (binding; 1 µM).
For `O=C(c1ccc(Nc2ncc(Cl)c(-c3ccc(Cl)s3)n2)cc1)N1CCC(N2CCCC2)CC1`, the remaining binding was 0% (binding, competition with immobilised ligand; 1 µM).
The remaining binding of `COc1ccnn2ncc(-c3ccnc(N(C)C)n3)c12` is reported as 68% (binding; 1 µM).
The remaining binding of `CC(=O)N1CCC(c2ccc(C(=O)NC(=N)N)cc2C(F)(F)F)CC1` is reported as 100% (cell-free assay, competition with immobilised ligand; 1 µM).
With `COc1ncc2cc3ccccc3nc2c1C#N` the remaining binding was 98% (cell-free assay, competition with immobilised ligand; 5 µM).
`COc1cnc(Nc2cccc(S(N)(=O)=O)c2)nc1N1CCN(c2ccccc2)C(=O)C1` gave a remaining binding of 61% (binding, competition with immobilised ligand; 1 µM).
The remaining binding of `O=C(c1ccc(Nc2nccc(-c3cc4ccccc4s3)n2)cc1)N1CCC(N2CCCC2)CC1` is reported as 27% (binding, competition with immobilised ligand; 1 µM).
For `CN(c1nccc(-c2cnn3ncccc23)n1)C1CC1`, the remaining binding was 100% (binding; 1 µM).
The remaining binding of `CC1=C(C#N)C(c2ccc3c(c2)c(NC(=O)c2ccccc2C)nn3C)C(C#N)=C(C)N1` is reported as 69% (cell-free assay, competition with immobilised ligand; 1 µM).
`CCN1CCN(Cc2ccc(C(=O)Nc3ccc(C)c(Oc4ccc5c(c4)CC(=O)N5)c3)cc2C(F)(F)F)CC1` has a remaining binding of 50% (binding, competition with immobilised ligand; 1 µM).
`CNCc1ccccc1-c1csc([C@@H](C)Nc2nc(C)nc3cc(OC)c(OC)cc23)c1` has a remaining binding of 100% (cell-free assay, competition with immobilised ligand; 1 µM).
`CN(C)c1ncc(F)c(-c2cnn3ncccc23)n1` has a remaining binding of 86% (binding; 1 µM).
